OX1R antag-1 = OX1R (HCRTR1) antagonists, primary screen, fluorescence, CHO/OX1R cells, Fluo-8 calcium, orexin A; Orexin/Hypocretin receptor type 1 (Homo sapiens), O43613; Fluo-8 calcium fluorescence; inhibition, % at 5 µM; 0.43% of 330,000 active;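 active means inhibition above its plate's threshold, mean inhibition of all tested compounds on the plate plus 3 SD, cut at about 37% in these data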
GalR3 antagonist = GalR3 antagonists in HEK293 cells, primary screen, cell-based, fluorescence readout. Galanin receptor type 3 (Homo sapiens), O60755. HEK293 GalR3-CNG cAMP membrane potential fluorescence; galR3 body fused to GalR1 C-terminus. inhibition, % at 3 µM. 0.44% of 360,000 active. AID 651719, 2012;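 active means inhibition above the screen-wide average plus 3 SD, cut at about 13% in these data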;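 further: forskolin and galanin both at EC90 stimulate the cells; cAMP rise reported by CNG channel membrane potential dye signal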
Target sequence (O60755 1-299 limits assumed): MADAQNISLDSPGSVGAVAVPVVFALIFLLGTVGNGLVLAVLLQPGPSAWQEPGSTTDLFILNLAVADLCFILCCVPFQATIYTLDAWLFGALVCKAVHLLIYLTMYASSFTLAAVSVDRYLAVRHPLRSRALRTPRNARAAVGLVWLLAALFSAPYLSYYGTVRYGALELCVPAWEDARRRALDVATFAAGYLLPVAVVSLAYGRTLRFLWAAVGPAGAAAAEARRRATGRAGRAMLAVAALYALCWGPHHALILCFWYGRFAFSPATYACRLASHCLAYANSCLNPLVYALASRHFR
CHO parental Ca = ATP-evoked calcium signal inhibitors, parental CHO, primary screen, counter-screen for OX1R antagonist project, cell-based, fluorescence, Fluo-8 calcium dye; inhibition, % at 5.6 µM; parental CHO-K1, ATP-induced calcium, Fluo-8 fluorescence; 0.63% of 330,000 active; AID 463079, 2010;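 active means inhibition above that plate's mean sample inhibition plus 3 SD, cut at about 26% in these data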
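Measured by: calcium-sensitive Fluo-8 fluorescence / Test system: CHO parental line / Controls: ATP-challenged DMSO wells low, unchallenged DMSO wells high / Measure: % inhibition / Compound: single nominal dose of 5.6 µM per compound / Replicates: single well per compound, no replicates / Reagent: ATP as calcium-mobilizing challenge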
GPR7 antagonist = GPR7 receptor antagonists, primary screen, cell-based, fluorescence, single concentration. GPR7-expressing cells, fluorescence antagonist assay. inhibition, % at 4.4 µM. 1.1% of 290,000 active. AID 1861, 2009; in the data active means inhibition above about 16%, passing the limit was not always enough;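 further: cells stimulated with the agonist NPW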
Target sequence (P48145 whole entry, looked up): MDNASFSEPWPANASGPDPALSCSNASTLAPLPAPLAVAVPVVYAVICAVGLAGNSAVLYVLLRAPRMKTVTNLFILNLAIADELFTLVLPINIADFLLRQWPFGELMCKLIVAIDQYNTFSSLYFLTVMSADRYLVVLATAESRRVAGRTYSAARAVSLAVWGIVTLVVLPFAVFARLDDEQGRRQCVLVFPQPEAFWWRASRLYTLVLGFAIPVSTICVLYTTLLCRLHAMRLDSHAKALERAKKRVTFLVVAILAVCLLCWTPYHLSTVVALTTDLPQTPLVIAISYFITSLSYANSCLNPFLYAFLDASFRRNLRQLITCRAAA
OX1R antag-2 = antagonists of human orexin 1 receptor (OX1R); Orexin/Hypocretin receptor type 1 (Homo sapiens), O43613; OX1R-expressing cells, FRET antagonist read-out; inhibition, % at 6.6 µM; 1.8% of 330,000 active; AID 485270, 2010; in the data active means inhibition mostly above about 38%, no sharp cut-off; inactive means mostly below about 40%
GalR3 antag conf = GalR3 antagonist hit confirmation, cell-based, fluorescence, triplicate. shares compounds with GalR3 antagonist. HEK293 GalR3 CNG cAMP biosensor, membrane potential fluorescence; galR3 fused to GalR1 carboxy tail; challenged with forskolin and galanin at EC90. inhibition, % at 3 µM. 59% of 1,600 active. AID 652245, 2013;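 active means inhibition above the primary screen's cutoff, the mean inhibition of all screened compounds plus 3 SD, cut at about 13% in these data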
HEK-CNG parental = nonspecific cAMP agonists in parental HEK-CNG cells, counter-screen for GalR3 antagonist project, cell-based, fluorescence, high throughput. shares compounds with GalR3 antagonist. HEK293-CNG parental cells, cAMP membrane potential fluorescence; normalised: DMSO wells 0%, forskolin wells 100%. activation, % at 3 µM. 10% of 1,600 active; in the data active means activation above about 1.3%
Numbers stand for hits; - = inactive; . = not tested or not shown. Compounds with a hit are over-represented: about 3.1% of the library has one in this group of screens.

SMILES | OX1R antag-1 | GalR3 antagonist | CHO parental Ca | GPR7 antagonist | OX1R antag-2 | GalR3 antag conf | HEK-CNG parental
NC(=S)c1cn(C2OC(CO)C(O)C2O)c2ncnc(N)c12 (stereo not given) | - | 51.2 | - | - | - | 82.9 | -
CN(c1ccccc1)P(=O)(N1CC1)N1CC1 | . | - | . | . | . | . | .
COC(=O)C1=C(c2c(C)noc2C)C[C@@H]2CC[C@H]1N2C(=O)NCCNC(C)=O | - | - | - | . | - | . | .
O=C(Cc1cc(=O)oc2cc(O)ccc12)NN=Cc1ccc(N(CCCl)CCCl)cc1 | . | 16.0 | . | . | . | 31.1 | -
CC1CN2c3ccc([N+](=O)[O-])cc3CC3(C(=O)N(C)C(=O)N(C)C3=O)C2C(C)O1 (stereo not given) | - | - | - | - | - | . | .
COC(=O)C1=CO[C@@H](C)[C@@H]2CN(CCc3c[nH]c4ccccc34)CC[C@H]12 | - | - | - | . | - | . | .
CCC(=NCC1CCCO1)c1c(O)n(-c2ccc(OC)cc2)c(=O)[nH]c1=O (stereo not given) | - | - | - | - | - | . | .
CCC(=NCCc1c[nH]c2ccccc12)c1c(O)n(-c2ccc(C)cc2)c(=O)[nH]c1=O | - | - | - | - | - | . | .
Cc1ccc(/C=C2\C(=O)NC(=O)N(CC3CCCO3)C2=O)s1 (stereo not given) | - | 15.7 | - | - | - | - | -
O=C(N/N=C/c1c(O)n(CCc2ccccc2)c(=O)[nH]c1=O)c1ccccc1O | - | 77.2 | - | - | - | 52.8 | -
Cn1c(O)c(C=NCCCCCCCCCCC(=O)O)c(=O)n(C)c1=O | - | 17.3 | - | - | - | 13.5 | -
CCN(CC)c1ccc(/C=C2\C(=O)NC(=O)N(CC3CCCO3)C2=O)cc1 (stereo not given) | - | - | - | - | - | . | .
C1=C(c2ccccc2)CCNC1 | - | - | - | - | - | . | .
COC(=O)C1=C(c2ccc(OC(F)(F)F)cc2)C[C@@H]2CC[C@H]1N2C(=O)NCCOc1ccc(OC)cc1 | - | - | - | . | - | . | .
O=C(NN=Cc1ccc(N(CCCl)CCCl)cc1)c1cc(=O)[nH]c(=O)[nH]1 | . | - | . | . | . | . | .
CCNCC(O)c1cccc(O)c1 (stereo not given) | - | 53.7 | - | - | - | 67.5 | -
CCOC(=O)[C@]12Cc3cc(C)ccc3[C@H]1N(C1CCCCC1)C(=O)c1cc(OC)ccc12 | . | 38.3 | . | . | . | 47.1 | 3.3
C=CCn1c(O)c(C(C)=NCCN2CCN(C(=S)NC)CC2)c(=O)[nH]c1=O | - | - | - | - | - | . | .
CCC(=NCCc1c[nH]c2ccccc12)c1c(O)n(C)c(=O)n(C)c1=O | - | 76.3 | 43.8 | - | - | 36.8 | 6.7
COOCC1(C(=O)OC)C[C@H](c2ccc(OC)cc2)N(Cc2ccccc2OC)[C@@H]1c1ccccc1C (stereo not given in full) | . | - | . | . | . | . | .
Oc1ccc(C2=CCNCC2)cc1O | - | 73.5 | - | . | - | 86.5 | -
COc1ccc(C(=O)N/N=C/C23CC[C@@H](O)CC2(O)CC[C@@H]2[C@@H]3CCC3(C)C(C4=CC(=O)OC4)CCC23O)cc1 (stereo not given in full) | - | 34.0 | - | - | - | 39.8 | -
CC12CC[C@H]3[C@@H](CCC4(O)C[C@H](O)CCC34/C=N/NC(=O)c3ccc(O)cc3)C1(O)CCC2C1=CC(=O)OC1 (stereo not given in full) | - | - | - | - | - | . | .
COC(=O)C1=C(c2cccc(Cl)c2)C[C@@H]2CC[C@H]1N2C(=O)NCC1CC1 | - | - | - | . | - | . | .
COC(=O)C1=C(c2cccc(C#N)c2)C[C@@H]2CC[C@H]1N2C(=O)NC1Cc2ccccc2C1 | - | - | - | . | - | . | .
SMILES | OX1R antag-1 | GalR3 antagonist | CHO parental Ca | GPR7 antagonist | OX1R antag-2 | GalR3 antag conf | HEK-CNG parental
O=c1[nH]c2ccccc2n1C1CCN(C(CCc2ccccc2)c2nnnn2-c2ccc3c(c2)OCCO3)CC1 (stereo not given) | . | 20.7 | . | . | . | 16.9 | -
N=C1c2ccccc2CN1NC(=O)c1ccco1 | - | 12.6 | - | . | - | - | -
CC(C)(C#CC(=O)O)OOC(c1ccccc1)(c1ccccc1)c1ccccc1 | - | - | - | - | - | . | .
CC(=O)OC1CC[C@]2(C#N)[C@H]3CC[C@]4(C)[C@H](C5C=CC(=O)O5)CCC4(O)C3CCC2(O)C1 (stereo not given in full) | - | 26.3 | - | - | - | 21.6 | 1.8
O=C(NC(Cc1cnc[nH]1)C(=O)O)c1ccccc1 (stereo not given) | - | 12.6 | - | - | - | - | -
CN(C)c1ccc(C(=O)N/N=C/C23CC[C@@H](O)CC2(O)CC[C@@H]2[C@@H]3CCC3(C)C(C4=CC(=O)OC4)CCC23O)cc1 (stereo not given in full) | - | 42.5 | - | - | - | 37.8 | 1.4
CC=C(C)C1(CCC)C(=O)NC(=S)NC1=O | . | - | . | . | . | . | .
CC(C)(C)C(=O)Nc1ccc(S(=O)(=O)N2CC3CC(C2)c2cccc(=O)n2C3)cc1 (stereo not given) | - | - | - | - | - | . | .
COC(=O)C1=C(c2cccc(C#N)c2)C[C@@H]2CC[C@H]1N2C(=O)NC1CC1 | - | 15.5 | - | . | - | 12.7 | -
COC(=O)C1=C(c2ccc(OC)c(OC)c2)C[C@@H]2CC[C@H]1N2C(=O)NC1CC1 | - | 15.3 | - | . | - | - | -
CCC(=O)N1CCN(CCN=Cc2c(O)n(C)c(=O)n(C)c2=O)CC1 | - | - | - | - | - | . | .
CC12CC[C@H]3[C@@H](CCC4(O)C[C@H](O)CCC34/C=N/NC(=O)c3ccccc3O)C1(O)CCC2C1=CC(=O)OC1 (stereo not given in full) | - | 30.5 | - | - | - | 24.7 | -
O=C(N/N=C/c1c(O)n(CCc2ccc(F)cc2)c(=O)[nH]c1=O)c1ccncc1 | - | 24.8 | - | - | - | 19.0 | -
CCC12CN3CCN(CC(C3)/C1=N/NC(=O)c1ccncc1)C2 | - | - | - | - | - | . | .
NC(=O)c1cc([N+](=O)[O-])cc([N+](=O)[O-])c1 | . | - | . | . | . | . | .
CC(C)(C)c1cc([N+](=O)[O-])cc(C(C)(C)C)c1O | - | 90.2 | - | - | - | 102.0 | -
CC12CC[C@H]3[C@@H](CCC4(O)C[C@H](O)CCC34/C=N/NC(=O)c3ccccc3F)C1(O)CCC2C1=CC(=O)OC1 (stereo not given in full) | - | 37.2 | - | - | - | 23.4 | -
CC(Cc1ccc(O)cc1)NCC(O)c1cc(O)cc(O)c1 (stereo not given) | - | . | - | . | - | . | .
O=C(N/N=C/c1c(O)n(Cc2ccc(F)cc2)c(=O)[nH]c1=O)c1ccccc1O | - | 12.6 | - | - | - | - | -
